Source: PubChem BioAssay
IDH1 mut inh: IDH1 R132H (human) inhibition. O75874. AID 624101. actives 0.18% (n = 70,000). IDH1 R132H reductase, diaphorase/resazurin fluorescence, 60 min. inhibition, % at 10 µM; in the data active means inhibition above about 34%; inconclusive means no clear call, values can overlap the other calls; inactive means below about 11%;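 further: 0% = DMSO and 100% = no enzyme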
KDM4C inh: KDM4C (human) demethylase inhibition | GST-KDM4C 2-372, H3K9me3 peptide, LANCE TR-FRET | inhibition, % at 12.5 µM | actives 0.15% (n = 96,000);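 active means mean replicate inhibition above about 25%, with at least 55% of replicates also reaching it, limit read from the data, passing the limit was not always enough; inconclusive means only one of those two conditions met; inactive means neither condition met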
Target sequence (Q9H3R0 2-372 limits assumed): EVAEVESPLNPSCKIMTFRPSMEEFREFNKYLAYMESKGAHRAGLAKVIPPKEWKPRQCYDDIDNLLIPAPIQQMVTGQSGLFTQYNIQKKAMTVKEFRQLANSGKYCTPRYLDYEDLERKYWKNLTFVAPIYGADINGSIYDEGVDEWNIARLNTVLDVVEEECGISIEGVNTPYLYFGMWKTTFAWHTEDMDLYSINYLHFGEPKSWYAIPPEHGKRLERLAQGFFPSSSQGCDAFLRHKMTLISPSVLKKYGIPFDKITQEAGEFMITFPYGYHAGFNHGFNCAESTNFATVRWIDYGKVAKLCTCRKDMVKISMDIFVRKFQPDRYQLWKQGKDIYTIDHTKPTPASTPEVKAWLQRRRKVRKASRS
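System: N-terminal GST-fused human GASC-1 (KDM4C) fragment, residues 2-372; amount: enzyme final amount 10 nM; incubation: reaction 30 min RT, detection step 1 h RT; medium: HEPES buffer, pH 7.5, plus ascorbate; technique: LANCE TR-FRET, Eu antibody, ULight-streptavidin, EDTA, ex 340 nm, em 618/671 nm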
T cruzi growth-1: inhibitors of T. cruzi proliferation; inhibition, % at 8.34 µM; actives 5.9% (n = 77,000); T. cruzi beta-gal in NIH3T3, GalScreen luminescence, 90 h; AID 624255;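 active means mean inhibition above about 93%, with at least 55% of replicates each passing it, limit read from the data, passing the limit was not always enough; inconclusive means only one of those two conditions holds; inactive means neither condition holds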
T cruzi growth-2: Trypanosoma cruzi proliferation inhibition; actives 72% (n = 5,600); T. cruzi beta-gal in NIH3T3, GalScreen luminescence, 90 h; inhibition, % at 8.35 µM; AID 651739; shares compounds with T cruzi growth-1;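 active means mean replicate inhibition above about 95% and at least 55% of replicates individually reaching it, limit read from the data; inconclusive means only one of the two criteria is met; inactive means neither criterion is met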
T cruzi growth-3: inhibitors of T. cruzi proliferation | T. cruzi beta-gal in NIH3T3, GalScreen luminescence, 90 h | shares compounds with T cruzi growth-1 | AID 651740 | actives 21% (n = 5,600) | inhibition, % at 2.09 µM;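 active means mean inhibition above about 95%, with at least 55% of replicates also reaching it, limit read from the data; inconclusive means meets just one of the two conditions; inactive means meets neither condition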;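 further: plate controls were neutral control median for no effect and positive control median for full effect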
3T3 cytotox: NIH/3T3 (mouse) viability loss | shares compounds with T cruzi growth-1 | NIH/3T3 viability, CellTiter-Glo ATP luminescence, 90 h | cytotoxicity (signal decrease), % at 8.35 µM | actives 14% (n = 5,600);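 active means mean signal decrease across replicates above about 35% based on untreated-well scatter, with enough replicates individually passing, limit read from the data; inconclusive means no rule stated though some were filed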;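 further: 0% = median of neutral control wells and 100% = median of positive control wells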
3T3 cytotox 2: kills mouse NIH/3T3 fibroblasts; shares compounds with T cruzi growth-1; NIH/3T3 viability, CellTiter-Glo ATP luminescence, 90 h; inhibition, % at 24.9 µM; actives 56% (n = 5,600); AID 651744;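 active means mean loss of cell viability signal at or above a set limit, and enough replicates individually reaching it; inconclusive means meets only the mean limit or only the replicate share; inactive means meets neither condition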;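 further: 0% = median of neutral control wells and 100% = median of positive control wells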
Numbers without * were called inactive; ? = inconclusive; · = no result shown; ! = not confirmed by another sample. The sample as a whole holds a higher share of hits than the screen did.

SMILES	IDH1 mut inh	KDM4C inh	T cruzi growth-1	others
COc1ccc(C#Cc2cnc3c(c2)C(=O)N([C@@H](C)CO)C[C@H](C)[C@@H](CN(C)C(=O)CC2CC2)O3)cc1	-4	-1	97*	T cruzi growth-2=60;T cruzi growth-3=31;3T3 cytotox=-8;3T3 cytotox 2=26
CC=Cc1ccc2n(c1=O)C[C@H]1[C@H](CO)[C@@H](C(=O)Nc3ccc(-c4ccccc4)cc3)N(C(C)=O)[C@@H]21 (mixture of isomers)	·	0	-1
N#C[C@H]1[C@@H](c2ccc(C#CC3CCCC3)cc2)[C@H](CO)N1S(=O)(=O)c1ccccc1	·	-2	88
C[C@H](CO)N1C[C@H](C)[C@@H](CN(C)C(=O)C2CCCCC2)OCCCC[C@H](C)Oc2ccc(NS(=O)(=O)c3ccc(Cl)cc3)cc2C1=O	·	0	67
C[C@H](CO)N1C[C@H](C)[C@H](CN(C)Cc2ccc(Oc3ccccc3)cc2)Oc2ccc(NS(C)(=O)=O)cc2CC1=O	5	-1	·
COc1ccccc1NC(=O)N1CCCCN2[C@H](CO)[C@H](c3ccc(C#Cc4ccccc4)cc3)[C@@H]2C1	·	-2	78
N#C[C@@H]1[C@H](c2ccc(C#CC3(O)CCCC3)cc2)[C@@H](CO)N1C(=O)C1CC1	·	1	93
C[C@H](CO)N1C[C@H](C)[C@@H](CN(C)C(=O)c2ccccc2)OCCCC[C@H](C)Oc2ccc(NC(=O)c3ccncc3)cc2C1=O	2	0	11
CO[C@@H]1CN(C)C(=O)c2ccc(NC(=O)c3ccc(Oc4ccccc4)cc3)cc2OC[C@H](C)NC[C@H]1C	0	-3	53
C[C@H]1CN([C@@H](C)CO)C(=O)CCCn2cc(nn2)CO[C@H]1CN(C)C(=O)Nc1cccc2ccccc12	1	1	13
C[C@H](CO)N1C[C@H](C)[C@H](CN(C)S(=O)(=O)c2ccccc2)OCCCC[C@H](C)Oc2ccc(NC(=O)Nc3ccc(F)cc3)cc2C1=O	0	-1	109*	T cruzi growth-2=106*;T cruzi growth-3=83;3T3 cytotox=26;3T3 cytotox 2=?
C[C@@H]1CN([C@@H](C)CO)C(=O)c2cccc(NC(=O)C3CC3)c2O[C@@H]1CN(C)C(=O)Nc1ccc2c(c1)OCO2	-1	-3	19
C[C@@H]1CN([C@H](C)CO)S(=O)(=O)c2ccc(C3=CCCCC3)cc2O[C@@H]1CN(C)C(=O)c1ccncc1	11	1	45
CCC(=O)N(C)C[C@@H]1Oc2cc(C#CC3CCCC3)ccc2S(=O)(=O)N([C@@H](C)CO)C[C@H]1C	·	-1	82
C[C@H](CO)N1C[C@H](C)[C@@H](CN(C)C(=O)Nc2cccc3ccccc23)OCCCC[C@H](C)Oc2ccc(NC(=O)Nc3cccc4ccccc34)cc2C1=O	·	0	1
CO[C@@H]1CN(C)C(=O)c2ccc(NC(=O)CC(F)(F)F)cc2OC[C@H](C)N(C(=O)C2CC2)C[C@@H]1C	·	2	·
C[C@H](CO)N1C[C@H](C)[C@H](CN(C)Cc2cccc(C(F)(F)F)c2)Oc2ncc(C#Cc3ccc(F)cc3)cc2C1=O	·	0	·
C[C@@H](O)C#Cc1ccc([C@H]2[C@@H](CO)N3CCCCN(C(=O)c4ccc(F)cc4)C[C@H]23)cc1	·	2	99*	T cruzi growth-2=102*;T cruzi growth-3=15;3T3 cytotox=-1;3T3 cytotox 2=-12
C[C@@H]1CCCCO[C@H](CN(C)Cc2ccc(Cl)c(Cl)c2)[C@@H](C)CN([C@H](C)CO)C(=O)c2cc(NC(=O)Nc3ccccc3)ccc2O1	-1	0	90
CC(C)NC(=O)N(C)C[C@H]1OCCCC[C@@H](C)Oc2ccc(NS(=O)(=O)c3cccs3)cc2C(=O)N([C@H](C)CO)C[C@H]1C	3	-1	-66
Cc1[nH]c2ccc(CN3C(=O)c4ccccc4C3=O)cc2c1C	0	·	·
CCOC(=O)NC(=O)CSc1nc2ccccc2s1	0	·	·
CC(C)CC#Cc1ccc2c(c1)O[C@H](CN(C)C(=O)C1CCC1)[C@H](C)CN([C@@H](C)CO)S2(=O)=O	·	0	95
Cc1noc(C)c1S(=O)(=O)N(C)C[C@H]1OCCCC[C@@H](C)Oc2ccc(NC(=O)C3CCCCC3)cc2C(=O)N([C@@H](C)CO)C[C@@H]1C	·	-1	59
COCC#Cc1ccc([C@H]2[C@H]3CN(S(=O)(=O)c4ccccc4F)CCCCN3[C@H]2CO)cc1	·	0	59
SMILES	IDH1 mut inh	KDM4C inh	T cruzi growth-1	others
C[C@@H]1CN([C@H](C)CO)S(=O)(=O)c2ccc(C3=CCCC3)cc2O[C@@H]1CN(C)C(=O)Cc1ccncc1	·	-2	82
O=C(O)C[C@@H]1C[C@@H]2c3cc(NC(=O)CC4CC4)ccc3O[C@@H]2[C@H](CO)O1	-1	1	-18
Cc1ccc(-c2ccc([C@@H]3[C@@H](CO)N4CCCCN(C(=O)c5ccc(F)cc5)C[C@@H]34)cc2)cc1	·	0	107*	T cruzi growth-2=101*;T cruzi growth-3=53;3T3 cytotox=-12;3T3 cytotox 2=57*
O=C(NCc1ccccc1Cl)[C@H]1[C@H](CO)[C@H]2Cn3c(cccc3=O)[C@H]2N1C(=O)C1CCCC1	·	0	67
CCN1[C@@H]2c3ccc(-c4ccccc4)c(=O)n3C[C@H]1[C@H](CO)[C@H]2C(=O)Nc1ccccc1	·	0	99*	T cruzi growth-2=62;T cruzi growth-3=1;3T3 cytotox=8;3T3 cytotox 2=13
C[C@@H]1CCCCO[C@H](CN(C)S(=O)(=O)c2ccc(Cl)cc2)[C@@H](C)CN([C@@H](C)CO)C(=O)c2cc(NS(=O)(=O)c3ccc(Cl)cc3)ccc2O1	1	0	·
C[C@@H]1CN([C@@H](C)CO)S(=O)(=O)c2ccc(Br)cc2O[C@H]1CN(C)S(=O)(=O)c1cccc(F)c1	·	-2	107*	T cruzi growth-2=111*;T cruzi growth-3=30;3T3 cytotox=28;3T3 cytotox 2=68*
C[C@H]1CN([C@@H](C)CO)C(=O)c2cc(C#CCc3ccccc3)cnc2O[C@@H]1CN(C)C(=O)C1CCCCC1	·	1	?	T cruzi growth-2=96*;T cruzi growth-3=55;3T3 cytotox=-10;3T3 cytotox 2=97*
COc1ccccc1-c1ccc2c(c1)[C@@H]1[C@@H](CCN1C(=O)C1CCOCC1)[C@@H](CO)N2	·	9	89
C[C@H]1CN([C@@H](C)CO)C(=O)c2cc(C#CC3CCCCC3)cnc2O[C@@H]1CN(C)Cc1ccncc1	9	4	35
N#Cc1cccc(-c2ccc3c(c2)[C@H]2[C@H](CCN2C(=O)c2ccncc2)[C@H](CO)N3)c1	·	1	118*	T cruzi growth-2=81;T cruzi growth-3=3;3T3 cytotox=15;3T3 cytotox 2=18
COc1ccc(CNC(=O)c2cc3c(c(-c4cccc(-c5cccc(C#N)c5)c4)n2)[C@H](CCO)N([S@@](=O)C(C)(C)C)C3)cc1	0	-10	90
O=C(C[C@H]1CC[C@H]2[C@@H](COC[C@H](O)CN2Cc2cccc(Cl)c2)O1)NCC1CCCCC1	·	2	81
C[C@H](CO)N1C[C@H](C)[C@@H](CN(C)Cc2cccc(F)c2)Oc2cc(C#Cc3ccccn3)ccc2S1(=O)=O	2	-13	117*	T cruzi growth-2=94;T cruzi growth-3=112*;3T3 cytotox=-35;3T3 cytotox 2=8
